Results taken from ChEMBL document CHEMBL1275592, “AmpN-AmpG operon is essential for expression of L1 and L2 beta-lactamases in Stenotrophomonas maltophilia” (2010).
Values after ≈ are worked out from the molar mass of the structure shown.

Experiments:
Format in all cases: functional
[1] = tested on: Stenotrophomonas maltophilia; experiment: Antimicrobial activity against Stenotrophomonas maltophilia KJG harboring ampG with xylE-Gmomega cassette insertion by agar dilution method
In short: (§1)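 MICs were determined in triplicate by standard 2-fold serial agar dilution, following CLSI guidelines.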

[2] = tested on: Stenotrophomonas maltophilia; experiment: Antimicrobial activity against Stenotrophomonas maltophilia KJN2 harboring pRK-NG plasmid and ampN with xylE-Gmomega cassette insertion by agar dilution method; in short: as §1
[3] = tested on: Stenotrophomonas maltophilia; experiment: Antimicrobial activity against Stenotrophomonas maltophilia KJN2 harboring pRK415 plasmid and ampN with xylE-Gmomega cassette insertion by agar dilution method; in short: as §1
[4] = tested on: Stenotrophomonas maltophilia; experiment: Antimicrobial activity against Stenotrophomonas maltophilia KJN2 harboring pRK-EcG plasmid and ampN with xylE-Gmomega cassette insertion by agar dilution method; in short: as §1
[5] = tested on: Stenotrophomonas maltophilia; experiment: Antimicrobial activity against Stenotrophomonas maltophilia KJ harboring pRK415 plasmid by agar dilution method; in short: as §1
[6] = tested on: Stenotrophomonas maltophilia; experiment: Antimicrobial activity against Stenotrophomonas maltophilia KJ harboring pRK-NG plasmid by agar dilution method; in short: as §1
[7] = tested on: Stenotrophomonas maltophilia; experiment: Antimicrobial activity against ampN deficient Stenotrophomonas maltophilia KJ by agar dilution method; in short: as §1
[8] = tested on: Stenotrophomonas maltophilia; experiment: Antimicrobial activity against Stenotrophomonas maltophilia KJN2 harboring ampN with xylE-Gmomega cassette insertion by agar dilution method; in short: as §1
[9] = tested on: Stenotrophomonas maltophilia; experiment: Antimicrobial activity against Stenotrophomonas maltophilia KJ by agar dilution method; in short: as §1
[10] = tested on: Stenotrophomonas maltophilia; experiment: Antimicrobial activity against Stenotrophomonas maltophilia KJN2 harboring pRK-G plasmid and ampN with xylE-Gmomega cassette insertion by agar dilution method; in short: as §1
[11] = tested on: Stenotrophomonas maltophilia; experiment: Antimicrobial activity against ampN deficient Stenotrophomonas maltophilia KJ harboring ampG with xylE-Gmomega cassette insertion by agar dilution method; in short: as §1
[12] = tested on: Stenotrophomonas maltophilia; experiment: Antimicrobial activity against Stenotrophomonas maltophilia KJN1 harboring ampN with xylE-Gmomega cassette insertion by agar dilution method; in short: as §1

Compound | MIC [1] | MIC [2] | MIC [3] | MIC [4] | MIC [5] | MIC [6] | MIC [7] | MIC [8] | MIC [9] | MIC [10] | MIC [11] | MIC [12]
CC1(C)S[C@@H]2[C@H](NC(=O)C(C(=O)O)c3ccccc3)C(=O)N2[C@H]1C(=O)O (some centres undefined) [CARBENICILLIN] | 2 µg/mL (≈ 5.29 µM) | 1020 µg/mL (≈ 2710 µM) | 4 µg/mL (≈ 10.6 µM) | 512 µg/mL (≈ 1350 µM) | 1020 µg/mL (≈ 2710 µM) | 1020 µg/mL (≈ 2710 µM) | 4 µg/mL (≈ 10.6 µM) | 2 µg/mL (≈ 5.29 µM) | 1020 µg/mL (≈ 2710 µM) | 4 µg/mL (≈ 10.6 µM) | 2 µg/mL (≈ 5.29 µM) | 8 µg/mL (≈ 21.1 µM)
CCN1CCN(C(=O)N[C@@H](C(=O)N[C@@H]2C(=O)N3[C@@H]2SC(C)(C)[C@@H]3C(=O)O)c2ccccc2)C(=O)C1=O [PIPERACILLIN] | 32 µg/mL (≈ 61.8 µM) | 1020 µg/mL (≈ 1980 µM) | 16 µg/mL (≈ 30.9 µM) | 512 µg/mL (≈ 989 µM) | 1020 µg/mL (≈ 1980 µM) | 1020 µg/mL (≈ 1980 µM) | 32 µg/mL (≈ 61.8 µM) | 16 µg/mL (≈ 30.9 µM) | 1020 µg/mL (≈ 1980 µM) | 32 µg/mL (≈ 61.8 µM) | 16 µg/mL (≈ 30.9 µM) | 32 µg/mL (≈ 61.8 µM)
